KCNQ1 inh: inhibitors of human KCNQ1 potassium channel; P51787; CHO-K1 KCNQ1, FluxOR thallium flux fluorescence; stronger effect = higher value; B-score at 10 µM; hit rate 1.3% among 310,000; AID 2642;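 active = compounds whose thallium flux B-score, printed positive for inhibition, exceeds three library SD while starting fluorescence stays within three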;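 also: channel opened by potassium depolarization with thallium stimulus after 20 min compound exposure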
Target sequence (P51787 whole entry, looked up): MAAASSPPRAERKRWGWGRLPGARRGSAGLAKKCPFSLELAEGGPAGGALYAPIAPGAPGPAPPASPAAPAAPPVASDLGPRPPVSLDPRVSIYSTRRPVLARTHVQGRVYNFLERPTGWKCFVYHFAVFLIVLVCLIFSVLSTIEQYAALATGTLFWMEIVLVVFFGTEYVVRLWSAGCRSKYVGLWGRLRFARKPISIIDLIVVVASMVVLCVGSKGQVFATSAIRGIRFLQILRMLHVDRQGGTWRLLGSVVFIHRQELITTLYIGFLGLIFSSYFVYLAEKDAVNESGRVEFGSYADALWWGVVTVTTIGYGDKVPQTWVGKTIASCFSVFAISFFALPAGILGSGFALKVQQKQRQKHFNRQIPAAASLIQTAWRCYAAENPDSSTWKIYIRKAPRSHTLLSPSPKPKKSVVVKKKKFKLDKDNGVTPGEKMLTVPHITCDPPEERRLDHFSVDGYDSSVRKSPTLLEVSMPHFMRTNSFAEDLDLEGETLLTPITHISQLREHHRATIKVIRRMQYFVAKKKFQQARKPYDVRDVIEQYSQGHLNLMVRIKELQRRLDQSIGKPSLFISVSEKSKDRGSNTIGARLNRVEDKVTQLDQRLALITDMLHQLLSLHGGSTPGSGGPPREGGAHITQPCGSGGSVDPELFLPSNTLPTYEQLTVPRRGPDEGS
KCNQ1 act: potentiators or activators of human KCNQ1 potassium channel. hit rate 0.35% among 310,000. P51787. CHO-K1 KCNQ1, thallium flux FluxOR fluorescence; stronger effect = higher value. B-score at 10 µM. AID 2648;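 active = fluorescence ratio B-score, a plate-corrected score, at least three library SD, with initial intensity B-score within 5 SD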
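Test system: CHO-K1 cells stably expressing KCNQ1 / Medium: assay buffer / Also added: depolarizing K+/Tl+ stimulus, K2SO4 and Tl2SO4 each 12.5 mM in 5x stock / Incubation: 90 min dye loading and 20 min compound exposure, both at room temperature / Signal: thallium influx via FluxOR fluorescence, kinetic imaging / Evaluation: B score of baseline-normalized fluorescence ratio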
hERG rescue: hERG (human) protection from proarrhythmic block. Q12809. CHO-hERG, FluxOR thallium flux, dofetilide IC70 present. activation (rescue from dofetilide block), less the hit threshold, % at 10 µM. hit rate 0.51% among 310,000. AID 1511;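 active = activation above the mean of controls blocked by dofetilide plus 5 SD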;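 also: thallium influx through hERG after potassium depolarization seen as dye fluorescence rise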
KCNK3 inh: human KCNK3 channel inhibition, primary screen; O14649; CHO-KCNK3 thallium flux, FluxOR fluorescence; stronger effect = lower value; B-score at 10 µM; hit rate 0.84% among 340,000;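 active = B-score under library mean minus 4 SD, starting fluorescence ratio at most library mean plus 5 SD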;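 also: more negative B-score means stronger inhibition of thallium flux through KCNK3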
KCNK9 inh: blocks the human KCNK9 two-pore domain potassium channel | hit rate 1.2% among 310,000 | B-score at 10 µM | Q9NPC2 | HEK293 KCNK9, FluxOR thallium flux fluorescence; stronger effect = lower value;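 active = ratio B-score over 3 SD below the library mean, with starting fluorescence within 5 SD of its mean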;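 also: negative B-score means less thallium flux so channel inhibition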
KCC2 mod: KCC2 (human) Cl- transport modulation; B-score of Tl+ flux slope (higher = more flux/activation; lower = inhibition) at 10 µM; Q9H2X9; hit rate 2.2% among 190,000; AID 1456; KCC2 cells, thallium flux FluoZin-2 fluorescence;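 active = thallium flux slope and its plate-corrected score both differing from the plate sample mean at a set confidence after two filtering rounds, in either direction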;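 also: slope of fluorescence scaled to starting intensity during 10 to 20 s after thallium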
KCNK9 block conf: confirmation of human KCNK9 potassium channel inhibitors | shares compounds with KCNK9 inh | HEK293 KCNK9 cells, FluxOR thallium flux fluorescence | inhibition, % at 10 µM | hit rate 43% among 4,900;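 active = thallium signal inhibited by more than 5 SD of the compound-free buffer control wells, on both duplicate plates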
Kir2-1 spec: selectivity of KCNK9 modulators against mouse Kir2.1 | Kir2.1 cells, FluxOR thallium flux fluorescence | inhibition, % at 10 µM | hit rate 4% among 4,900 | shares compounds with KCNK9 inh;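 active = thallium signal drop more than 5 SD beyond the mean of the no-compound control wells, seen in both duplicate plates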;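 also: signal is fluorescence rise after thallium addition divided by baseline fluorescence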
HEK293 Tl ctr: second counter-screen for KCNK9 modulators: effect in non-induced cells | shares compounds with KCNK9 inh | inhibition, % at 10 µM | hit rate 40% among 4,900 | non-induced KCNK9-HEK293, FluxOR thallium flux;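 active = thallium signal drop beyond 5 SD of the untreated control mean, on both duplicate plates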
Numbers stand for hits; . = inactive; / = no result shown. A selection: hits, their analogues and other compounds. The true share with any hit is near 4.1%.

SMILES | KCNQ1 inh | KCNQ1 act | hERG rescue | KCNK3 inh | KCNK9 inh | KCC2 mod | KCNK9 block conf | Kir2-1 spec | HEK293 Tl ctr
Cc1ccc(CSc2nnc(SCC(=O)N/N=C/C=C/c3ccco3)s2)cc1 | . | . | . | . | . | . | / | / | /
COc1ccccc1OCCOc1ccc(/C=C2\C(=N)N3N=C(S(C)(=O)=O)SC3=NC2=O)cc1 | . | . | . | . | . | / | . | . | .
CS(=O)(=O)N(CC(=O)NCCSc1ccccn1)c1cccc2ccccc12 | . | . | . | . | . | . | / | / | /
COc1ccc(CNC(=O)c2c([S-])n(-c3ccc(C)cc3)c3cccc[n+]23)cc1 | . | . | . | . | . | . | / | / | /
COc1cccc(NC(=O)CN(C)C(=O)c2cn(-c3ccccc3)nc2-c2cccs2)c1 | . | . | . | . | . | / | / | / | /
ClC(=C\c1ccccc1)/C=N/N1CCN(c2ccccn2)CC1 | . | . | . | . | . | / | / | / | /
CS(=O)(=O)C1=NN2C(=N)/C(=C\c3ccc(OC(=O)c4ccco4)cc3)C(=O)N=C2S1 | . | . | . | . | . | / | / | / | /
Cc1nnc(SCC(=O)N2CC(=O)Nc3ccccc32)n1Cc1ccccc1 | . | . | . | . | . | . | / | / | /
O=C(NCC1CCCO1)C1CCCN(S(=O)(=O)c2cccc3nsnc23)C1 (stereo not drawn) | . | . | . | . | . | . | / | / | /
CCSC1=C(C#N)C2(CCCCC2)C2=C(CC(C)(C)CC2=O)N1 | . | . | . | . | . | . | / | / | /
CCn1cnc2c1c(=O)n(Cc1cccc([N+](=O)[O-])c1)c(=O)n2Cc1ccccc1 | . | . | . | . | . | / | . | . | .
COc1ccc(N2CCN(C(=O)c3sc4ncn(CC(=O)N5CCCCC5)c(=O)c4c3C)CC2)cc1 | . | . | . | . | . | / | / | / | /
O=C(CCSc1ccccc1)Nc1nnc(-c2ccccc2)o1 | . | . | . | . | . | / | / | / | /
CN(C)C(=O)Nc1ccccc1CC[N+](=O)[O-] | . | . | . | . | . | . | / | / | /
CC(C)n1nc(C(=O)NCCCN2CCCC2=O)c2ccccc2c1=O | . | . | . | . | . | / | / | / | /
COc1cc(OC)cc(C(=O)NC(=S)NCCc2ccccc2)c1 | . | . | . | . | . | / | / | / | /
O=C(NCCc1ccccc1)c1ccc(CS(=O)(=O)Cc2ccccc2F)o1 | . | . | . | . | . | . | / | / | /
CCCOc1ccc(Cc2c(Cl)nc(SC)nc2OC)cc1 | . | . | . | . | . | . | . | . | .
Cc1cc(C)n2nc(SCC(=O)NC3CCCC(C)C3C)nc2n1 (stereo not drawn) | . | . | . | . | . | / | / | / | /
CSc1ccc(C(=O)C2CCCN(C(=O)c3cccc(N4CCOCC4)c3)C2)cc1 (stereo not drawn) | . | . | . | . | . | . | . | . | .
O=C(COc1cc(O)c2c(=O)cc(-c3ccccc3)oc2c1)c1ccccc1 | . | . | . | . | -8.7 | . | 44% | . | 30%
Fc1ccccc1N1CCN(C2CCCN(Cc3ccccc3C(F)(F)F)C2)CC1 (stereo not drawn) | . | . | . | . | . | / | . | . | .
O=c1oc(-c2ccccc2)nc2sc3c(c12)CCC3 | . | . | . | . | . | . | / | / | /
COc1ccc(CC(=O)OCC(=O)NC2CCCCC2)cc1 | / | / | / | . | / | / | / | / | /
CCCN(CC(=O)Nc1cccc(Br)c1)CC(=O)Nc1ccc(F)c(F)c1F | . | . | . | . | -15 | . | 72% | . | 50%
CCOc1ccc2nc(N3CCOCC3)nc(C)c2c1 | . | . | . | . | . | . | / | / | /
N/C(=N\S(=O)(=O)c1cccs1)c1ccccc1Cl | . | . | . | . | . | / | / | / | /

Compound activity as filed in PubChem BioAssay.
